The source made the active and inactive calls. No cut-off for these calls is given here.
How the values were obtained:
[1] = target: Cytochrome b (Sus scrofa, UniProt P24964); assay: Inhibition of Sus scrofa (pig) heart cytochrome bc1 complex using succinate and cytochrome c as substrates by spectrophotometric analysis
[2] = target: T1, Succinate dehydrogenase [ubiquinone] iron-sulfur subunit, mitochondrial (Sus scrofa) (UniProt Q007T0); assay: Inhibition of Sus scrofa (pig) heart succinate-cytochrome c reductase (Electron transport protein complex 2/3) using succinate and cytochrome c as substrate by spectrophotometric analysis
T1 sequence (whole entry): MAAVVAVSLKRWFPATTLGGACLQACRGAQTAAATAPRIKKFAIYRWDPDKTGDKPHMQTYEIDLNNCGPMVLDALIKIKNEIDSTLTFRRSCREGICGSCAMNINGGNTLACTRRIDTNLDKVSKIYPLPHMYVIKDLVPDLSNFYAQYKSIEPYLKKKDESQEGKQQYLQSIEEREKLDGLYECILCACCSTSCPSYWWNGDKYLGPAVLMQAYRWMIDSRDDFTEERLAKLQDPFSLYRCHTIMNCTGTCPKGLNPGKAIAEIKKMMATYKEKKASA
Outline: (§1)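 Progress curves at 0–5 nM inhibitor fitted by nonlinear regression for v0, vs, kobs; kobs versus inhibitor gives k+0, k−0; Ki = k−0/k+0. Cytochrome c 4–48 µM varied at fixed inhibitor for mechanism.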

[3] = target: Succinate-ubiquinone oxidoreductase (Sus scrofa) (UniProt A5GZW8+D0VWV4); assay: Inhibition of Sus scrofa (pig) heart succinate-ubiquinone reductase using succinate and DCIP as substrate by spectrophotometric analysis by spectrophotometric analysis; assay type: protein-complex assay
Outline: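 Porcine heart SCR preparation; complex II activity as succinate oxidation by 53 µM DCIP in 100 mM PBS pH 7.4, 0.3 mM EDTA, 20 mM succinate, 23°C, started by enzyme addition. DCIP reduction followed continuously at A600 (ε 21 mM−1cm−1) with varying inhibitor concentrations.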

[4] = target: T1, Succinate dehydrogenase [ubiquinone] iron-sulfur subunit, mitochondrial (Sus scrofa); assay: Inhibition of Sus scrofa (pig) heart succinate-cytochrome c reductase (Electron transport protein complex 2/3) using succinate and cytochrome c as substrate at 1 to 5 nM by spectrophotometric analysis
Outline: as §1

[5] = target: Cytochrome b (Sus scrofa) (UniProt P24964); assay: Inhibition of Sus scrofa (pig) heart cytochrome bc1 complex using succinate as substrate at 7.5 to 25 nM by spectropfhotometric analysis
Cytochrome b (Sus scrofa), sequence (P24964 whole entry): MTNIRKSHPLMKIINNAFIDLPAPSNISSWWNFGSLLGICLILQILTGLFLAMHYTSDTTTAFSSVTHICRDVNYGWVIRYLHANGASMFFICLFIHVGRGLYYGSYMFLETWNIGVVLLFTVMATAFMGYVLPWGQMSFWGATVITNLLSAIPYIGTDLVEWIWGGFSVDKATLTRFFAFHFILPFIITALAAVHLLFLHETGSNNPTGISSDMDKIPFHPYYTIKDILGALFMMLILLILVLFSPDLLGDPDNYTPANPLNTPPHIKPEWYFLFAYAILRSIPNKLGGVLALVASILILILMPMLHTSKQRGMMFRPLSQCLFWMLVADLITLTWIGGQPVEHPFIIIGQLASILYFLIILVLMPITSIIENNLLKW

[6] = target: Cytochrome b (Sus scrofa) (UniProt P24964); assay: Ratio of kresoxim-methyl Ki to compound Ki for Sus scrofa (pig) heart cytochrome bc1 complex
[7] = target: Cytochrome b (Sus scrofa) (UniProt P24964); assay: Ratio of pyraclostrobin Ki to compound Ki for Sus scrofa (pig) heart cytochrome bc1 complex
[8] = species on record: Sus scrofa; assay: Non-competitive inhibition of Sus scrofa (pig) heart cytochrome bc1 complex using cytochrome c as substrate
Outline: as §1

[9] = species on record: Sus scrofa; assay: Competitive inhibition of Sus scrofa (pig) heart cytochrome bc1 complex using ubiquinol as substrate
[10] = target: Cytochrome b (Sus scrofa) (UniProt P24964); assay: Ratio of azoxystobin Ki to compound Ki for Sus scrofa (pig) heart cytochrome bc1 complex

Cytochrome b, sequence (P24964 whole entry): as above

CO/N=C(/C(=O)OC)c1ccccc1COc1ccccc1C [KRESOXIM-METHYL]
Ki [1]: 160 nM

CO/C=C(/C(=O)OC)c1ccccc1COc1cc(-c2ccccc2OC)nn1C
Ki [1]: 29.1 nM

CO/C=C(/C(=O)OC)c1ccccc1COc1cc(-c2ccccc2OC(=O)c2ccc(F)cc2)nn1C
Ki [1]: 97.7 nM

CO/C=C(/C(=O)OC)c1ccccc1COc1cc(-c2cc(C)ccc2OC)nn1C
Ki [1]: 19.9 nM

CO/N=C(/C(=O)OC)c1ccccc1COc1cc(-c2ccccc2O)nn1C
inhibition [2]: Active
inhibition [3]: inactive
Ki [1]: 3.8 nM

CO/C=C(/C(=O)OC)c1ccccc1COc1cc(-c2ccccc2O)nn1C
inhibition [2]: Active
inhibition [3]: inactive
Ki [1]: 1.2 nM

CO/C=C(/C(=O)OC)c1ccccc1Oc1cc(Oc2ccccc2C#N)ncn1 [AZOXYSTROBIN]
Ki [1]: 298 nM

CO/C=C(/C(=O)OC)c1ccccc1COc1cc(-c2cc(C)ccc2O)nn1C
inhibition [2]: Active
inhibition [3]: inactive
Ki [1]: 3.1 nM

COC(=O)N(OC)c1ccccc1COc1ccn(-c2ccc(Cl)cc2)n1 [PYRACLOSTROBIN]
Ki [1]: 3.3 nM

CO/C=C(/C(=O)OC)c1ccccc1COc1cc(-c2ccccc2OCc2ccccc2)nn1C
Ki [1]: 12.7 nM

CO/C=C(/C(=O)OC)c1ccccc1COc1cc(-c2cc(Cl)ccc2O)nn1C
inhibition [4]: Active
inhibition [5]: Active
Ratio Ki [6]: 280
inhibition [3]: inactive
Ratio Ki [7]: 5.8
inhibition [8]: Active
inhibition [9]: Active
Ratio Ki [10]: 522
Ki [1]: 0.57 nM

Reference: ChEMBL document CHEMBL3046765, “Subnanomolar inhibitor of cytochrome bc1 complex designed by optimizing interaction with conformationally flexible residues” (J Am Chem Soc, 2010)
